From PMC3967199 (Scientific Reports, 2014)
Where two headings read alike, the source gives them in different places.

Tests used:
[1] = tested on: MCF7 cells; assay: Peptide-SAQdot605 binding, fluorescence microscopy; assay type: cell-based
[2] = tested on: H1299 and H460 xenografts; assay type: in vivo, NOD/SCID mice
[3] = tested on: human NSCLC tumor samples; assay: Tumor microarray binding of Peptide-SAQdot 605; details: of 59 human NSCLC tumor samples; 10 nM Peptide-SAQdot 605, 30 minutes
In short: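 Commercial paraffin lung cancer tissue microarray; dewaxed, antigen retrieval in 10 mM citrate pH 6.0 at 65°C for 10 min, blocked in PBS + 2.5% BSA. Stained with peptide conjugated 1:1 to streptavidin-Qdot605 in 50% PBS/50% RPMI with 2.5% bovine serum. Washed, DAPI-mounted, three areas imaged per sample. Red Qdot signal compared against green-channel autofluorescence; scored by five independent scientists.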

Sequence	Binding of peptide-SAQdot605 [1]	H460 tumor/H1299 tumor ([2]; animal shown, 24 h)	H460 tumor/lung ([2]; animal shown, 24 h)	H460/lung ([2]; average of mice (± SEM in text), i.v., ex vivo, 24 h)	H460 tumor/H1299 tumor ([2]; average of mice, i.v., ex vivo, 24 h)	Samples scored positive for peptide binding [3]	Tumor specificity in vivo ([2]; acetylated peptide)	Tumor uptake of non-acetylated peptide ([2]; free amino-terminus, before acetylation)
EAMNSAEQSAAVVQWEKRRI [Peptide H460.1]	specific binding	8 fold	15 fold	14 ± 6.5	27			
FHAVPQSFYTAP [HCC15.2]						24%	accumulates in both H1299 and H460 tumors	No tumor uptake
